Measurements published in ChEMBL document CHEMBL1132468, “5-(Tryptophyl)amino-1,3-dioxoperhydropyrido[1,2-c]pyrimidine-based potent and selective CCK(1) receptor antagonists: structural modifications at the tryptophan domain” (J Med Chem, 1999).
Residues, ends and D or L forms follow the SMILES beside them.

What was measured:
Rattus norvegicus [1] = assay: Compound (CCK1 antagonist) was administered intraperitoneally for the effect of increase in plasma lipase activity induced by caerulein in rat
Rattus norvegicus [2] = assay: Compound (CCK1 antagonist) was administered orally for the effect of increase in plasma amylase activity induced by caerulein in rat.; format: functional
Method in brief: (§1)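 Caerulein pancreatitis in fasted (24 h) male Wistar rats (190–210 g): four hourly sc injections of 10 µg/kg. Antagonist dosed orally (0.25 mL/100 g; 0.1 or 1 mg/kg) 60 min before the first caerulein injection. Plasma drawn 3 h after the final injection. Amylase and lipase activities read with commercial kits, in IU/mL. Comparisons by ANOVA plus Scheffé's test against caerulein.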

Rattus norvegicus [3] = assay: Compound (CCK1 antagonist) was administered orally for the effect of increase in plasma lipase activity induced by caerulein in rat; format: functional
Method in brief: as §1

Rattus norvegicus [4] = assay: Compound (CCK1 antagonist) was administered intraperitoneally for the effect of increase in plasma amylase activity induced by caerulein in rat; format: functional
Method in brief: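 Male Wistar rats (190–210 g), fasted 24 h, given four sc caerulein injections (10 µg/kg) at hourly intervals. Antagonist given ip (0.25 mL/100 g; 0.1 or 1 mg/kg) 30 min before the first caerulein dose. Blood taken 3 h after the last injection. Plasma amylase and lipase measured by commercial kits, in IU/mL. Statistics by ANOVA with Scheffé's test against caerulein alone.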

CSCC[C@H](NC(=O)[C@H](Cc1c[nH]c2ccccc12)NC(=O)CNC(=O)[C@@H](NC(=O)[C@H](Cc1ccc(OS(=O)(=O)O)cc1)NC(=O)[C@H](CC(=O)O)NC(=O)[C@H](CCC(N)=O)NC(=O)[C@@H]1CCC(=O)N1)[C@@H](C)O)C(=O)N[C@@H](CC(=O)O)C(=O)N[C@@H](Cc1ccccc1)C(N)=O [CAERULIN] (HELM PEPTIDE1{[Glp].Q.D.[O=C([C@H](Cc1ccc(OS(=O)(=O)O)cc1)N[*:1])[*:2]].T.G.W.M.D.F.[am]}$$$$V2.0)
Increase in plasma lipase (Rattus norvegicus [1]): 3100 IU ml-1
Increase in plasma amylase (Rattus norvegicus [2]): 39293 IU ml-1
Increase in plasma lipase (Rattus norvegicus [3]): 2801 IU ml-1
Increase in plasma amylase (Rattus norvegicus [4]): 52101 IU ml-1
